Experimental data: ChEMBL document CHEMBL4811252, “Identification of novel 1,3-diaryl-1,2,4-triazole-capped histone deacetylase 6 inhibitors with potential anti-gastric cancer activity” (Eur J Med Chem, 2021)
Activity calls are given as the source filed them. No cut-off for these calls is given here.

Columns and labels:
[1] = system: MGC-803; assay: Induction of apoptosis in human MGC803 cells assessed as necrotic cells at 4 uM measured after 48 hrs by Annexin-V FITC/PI staining based flow cytometry (reference value: 4.74%); assay type: functional
[2] = system: MGC-803; assay: Induction of apoptosis in human MGC803 cells assessed as early apoptotic cells at 4 uM measured after 48 hrs by Annexin-V FITC/PI staining based flow cytometry (reference value: 0.19%); assay type: functional
[3] = system: MGC-803; assay: Antiproliferative activity against human MGC803 cells at 2 to 8 uM after 72 hrs by EdU staining based assay; assay type: functional, cell-based; details: dose 2-8 µM
Summary of the method: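 MGC803 cells exposed to 0, 2, 4 or 8 µM for 72 h in 24-well plates, then EdU staining per kit instructions. EdU+ cells were imaged by immunofluorescence and quantified. Mean ± SD of three independent experiments; DMSO control.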

[4] = target: T1, Histone deacetylase 8 (Homo sapiens, UniProt Q9BY41); assay: Inhibition of HDAC8 (unknown origin)
T1 sequence (Q9BY41 whole entry): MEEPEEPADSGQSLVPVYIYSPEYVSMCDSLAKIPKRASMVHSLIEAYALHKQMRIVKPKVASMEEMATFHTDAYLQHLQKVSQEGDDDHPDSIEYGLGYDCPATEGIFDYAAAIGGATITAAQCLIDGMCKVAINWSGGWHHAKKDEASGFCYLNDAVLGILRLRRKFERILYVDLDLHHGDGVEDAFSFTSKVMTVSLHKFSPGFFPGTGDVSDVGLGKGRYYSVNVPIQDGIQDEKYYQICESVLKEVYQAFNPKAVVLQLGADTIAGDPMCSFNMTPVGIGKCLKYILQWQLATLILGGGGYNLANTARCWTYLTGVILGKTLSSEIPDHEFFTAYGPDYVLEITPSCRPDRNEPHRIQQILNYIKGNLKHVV

[5] = Acute toxicity in C57BL/6 mouse assessed as kidney tissue damage at 2 g/kg, po administered via gavage measured up to 14 days by HE staining based assay; assay type: organism-based; details: in vivo, 2000 mg/kg, 336 h, time <=14 day
Summary of the method: (§1)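 Mice aged 8-10 weeks, 20 females and 20 males, split into two groups: vehicle control (0.5% CMC-Na) or a single oral gavage dose of 2000 mg/kg. Animals were fed and observed normally for 14 days, recording body weight, mortality and behaviour. Heart, liver, spleen, lung and kidney sections were then fixed, embedded and H&E stained.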

[6] = Acute toxicity in C57BL/6 mouse assessed as change in body weight at 2 g/kg, po administered via gavage measured up to 14 days; assay type: organism-based; details: in vivo, 2000 mg/kg, 336 h, time <=14 day; summary of the method: as §1
[7] = target: T2, Protein deacetylase HDAC6 (Homo sapiens) (UniProt Q9UBN7); assay: Inhibition of HDAC6 in human MGC803 cells assessed as accumulation of acetylated alpha-tubulin level after 48 hrs by Western blotting analysis; assay type: cell-based; details: MGC-803, dose 2-8 µM
T2 sequence (whole entry): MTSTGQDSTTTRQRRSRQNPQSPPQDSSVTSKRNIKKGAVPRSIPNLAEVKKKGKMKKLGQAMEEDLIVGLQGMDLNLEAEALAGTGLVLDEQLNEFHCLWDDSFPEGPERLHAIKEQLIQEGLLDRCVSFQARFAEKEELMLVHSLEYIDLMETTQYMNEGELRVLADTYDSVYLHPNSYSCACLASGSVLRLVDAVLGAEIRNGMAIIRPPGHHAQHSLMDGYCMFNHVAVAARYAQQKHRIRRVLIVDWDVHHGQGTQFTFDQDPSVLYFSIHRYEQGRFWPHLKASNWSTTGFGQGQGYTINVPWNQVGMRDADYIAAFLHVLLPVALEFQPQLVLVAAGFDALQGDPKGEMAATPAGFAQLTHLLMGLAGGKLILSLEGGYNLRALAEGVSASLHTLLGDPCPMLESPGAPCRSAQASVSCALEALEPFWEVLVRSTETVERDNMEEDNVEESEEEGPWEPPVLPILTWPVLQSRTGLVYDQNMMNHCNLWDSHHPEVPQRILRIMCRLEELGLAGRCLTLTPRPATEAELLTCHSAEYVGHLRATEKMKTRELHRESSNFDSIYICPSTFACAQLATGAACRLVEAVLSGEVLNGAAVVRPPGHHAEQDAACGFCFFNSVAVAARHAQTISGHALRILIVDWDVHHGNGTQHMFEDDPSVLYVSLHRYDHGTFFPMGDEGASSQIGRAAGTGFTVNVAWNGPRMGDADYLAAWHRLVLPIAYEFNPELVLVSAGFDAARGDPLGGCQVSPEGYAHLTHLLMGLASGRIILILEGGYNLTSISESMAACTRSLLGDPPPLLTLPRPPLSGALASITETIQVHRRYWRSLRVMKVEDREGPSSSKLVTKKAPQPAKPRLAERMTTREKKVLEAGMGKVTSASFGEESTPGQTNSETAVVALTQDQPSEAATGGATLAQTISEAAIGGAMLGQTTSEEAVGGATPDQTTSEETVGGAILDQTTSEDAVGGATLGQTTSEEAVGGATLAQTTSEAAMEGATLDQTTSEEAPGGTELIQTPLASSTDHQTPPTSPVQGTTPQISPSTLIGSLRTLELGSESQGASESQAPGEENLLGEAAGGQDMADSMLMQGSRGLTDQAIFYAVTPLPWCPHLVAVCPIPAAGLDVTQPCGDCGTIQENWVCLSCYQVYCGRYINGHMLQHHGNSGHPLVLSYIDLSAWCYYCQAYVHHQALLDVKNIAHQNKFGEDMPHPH
Summary of the method: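 MGC803 cells treated for 48 h, then lysed (0.1% SDS, 150 mM NaCl, 25 mM Tris-HCl, 1% deoxycholate, 1% NP-40, 1% PMSF). Protein quantified by BCA and resolved on 8–10% SDS-PAGE onto PVDF. Blocked in 5% milk, primary antibodies overnight at 4 °C, HRP secondary, ECL. GAPDH, total α-tubulin and H3 as references. Mean ± SD of three experiments.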

[8] = system: MGC-803; assay: Induction of apoptosis in human MGC803 cells assessed as necrotic cells at 8 uM measured after 48 hrs by Annexin-V FITC/PI staining based flow cytometry (reference value: 4.74%); assay type: functional
[9] = system: MGC-803; assay: Antiproliferative activity against human MGC803 cells incubated for 72 hrs by MTT assay; assay type: functional, cell-based; details: MGC-803, 72 h
[10] = target: Histone deacetylase 2 (Homo sapiens, UniProt Q92769); assay: Inhibition of HDAC2 (unknown origin)
[11] = target: Histone deacetylase 1 (Homo sapiens, UniProt Q13547); assay: Inhibition of recombinant human HDAC1 using Z-(Ac)-Lys-AMC as substrate incubated for 40 mins by fluorescence based assay
[12] = Acute toxicity in C57BL/6 mouse assessed as behavioral abnormalities at 2 g/kg, po administered via gavage measured up to 14 days; assay type: organism-based; details: in vivo, 2000 mg/kg, 336 h, time <=14 day; summary of the method: as §1
[13] = Acute toxicity in C57BL/6 mouse assessed as spleen tissue damage at 2 g/kg, po administered via gavage measured up to 14 days by HE staining based assay; assay type: organism-based; details: in vivo, 2000 mg/kg, 336 h, time <=14 day; summary of the method: as §1
[14] = system: MGC-803; assay: Induction of apoptosis in human MGC803 cells assessed as late apoptotic cells at 4 uM measured after 48 hrs by Annexin-V FITC/PI staining based flow cytometry (reference value: 2.74%); assay type: functional

Sequence of Histone deacetylase 1 (Q13547 whole entry): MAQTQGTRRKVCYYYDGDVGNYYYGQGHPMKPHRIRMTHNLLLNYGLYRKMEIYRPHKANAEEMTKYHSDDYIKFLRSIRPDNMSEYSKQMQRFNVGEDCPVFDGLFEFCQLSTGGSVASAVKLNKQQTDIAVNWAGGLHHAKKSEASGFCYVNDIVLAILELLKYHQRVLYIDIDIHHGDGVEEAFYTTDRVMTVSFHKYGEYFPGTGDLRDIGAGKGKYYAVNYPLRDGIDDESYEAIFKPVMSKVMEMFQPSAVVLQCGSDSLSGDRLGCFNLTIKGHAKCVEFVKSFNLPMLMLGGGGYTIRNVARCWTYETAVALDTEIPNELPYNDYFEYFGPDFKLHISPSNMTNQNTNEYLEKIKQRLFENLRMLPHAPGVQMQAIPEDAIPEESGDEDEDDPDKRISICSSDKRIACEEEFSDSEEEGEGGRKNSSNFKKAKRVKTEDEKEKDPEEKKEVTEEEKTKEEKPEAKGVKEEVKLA
Sequence of Histone deacetylase 2 (Q92769 whole entry): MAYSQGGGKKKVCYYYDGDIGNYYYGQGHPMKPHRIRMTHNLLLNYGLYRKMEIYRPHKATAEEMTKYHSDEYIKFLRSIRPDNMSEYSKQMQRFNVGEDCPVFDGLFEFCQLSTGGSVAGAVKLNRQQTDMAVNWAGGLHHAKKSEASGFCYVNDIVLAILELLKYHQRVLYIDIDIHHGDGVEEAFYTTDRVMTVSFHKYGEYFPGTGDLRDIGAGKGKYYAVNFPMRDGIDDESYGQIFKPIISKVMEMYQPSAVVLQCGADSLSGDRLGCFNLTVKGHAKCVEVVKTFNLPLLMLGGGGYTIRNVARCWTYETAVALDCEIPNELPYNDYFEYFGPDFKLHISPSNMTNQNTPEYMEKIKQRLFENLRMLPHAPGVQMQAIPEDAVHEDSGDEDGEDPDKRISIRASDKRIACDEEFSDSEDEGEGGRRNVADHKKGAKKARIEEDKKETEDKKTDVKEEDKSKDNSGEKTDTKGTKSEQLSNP

Cc1ccc(-c2nc(CNc3ccc(C(=O)NO)cc3)n(-c3ccccc3)n2)s1
Activity [1]: 2.21%
Activity [2]: 2.95%
Activity [3]: Active
IC50 [4]: 349 nM
Activity [5]: Non-Toxic
Activity [6]: Non-Toxic
inhibition [7]: Dose-Dependent Effect
Activity [8]: 1.96%
IC50 [9]: 8450 nM
IC50 [10]: 224 nM
IC50 [11]: 3940 nM
Activity [12]: Non-Toxic
Activity [13]: Non-Toxic
Activity [14]: 15.5%
